Assay results published in ChEMBL document CHEMBL2176900, “Design and synthesis of a novel series of bicyclic heterocycles as potent γ-secretase modulators” (J Med Chem, 2012).
In brackets after ≈: the same amount, converted by molar mass. Activity calls are given as the source filed them. The rule behind the calls is not given here.

Legend:
Rattus norvegicus [1] = experiment: Antialzheimer activity in Sprague-Dawley rat assessed as amyloid beta 38 level in brain at 10 mg/kg, po at 25 hrs by ELISA relative to control; format: functional
In short: (§1)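 Male Sprague-Dawley rats (180-220 g), fasted overnight, were given 10 mg/kg by gastric intubation as a 5 mg/mL suspension in 0.5% methocellulose. At 2, 4, 7 and 25 h, 50 μL CSF was taken from the cisterna magna under isoflurane, then brain was collected. Aβ37/38/40/42 were measured by MesoScale Discovery sandwich immunoassays. Results are mean % change versus T = 0 h, n = 5.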

Rattus norvegicus [2] = experiment: Antialzheimer activity in Sprague-Dawley rat assessed as amyloid beta 38 level in CSF at 10 mg/kg, po at 7 hrs by ELISA relative to control; format: functional; in short: as §1
Rattus norvegicus [3] = experiment: Antialzheimer activity in Sprague-Dawley rat assessed as amyloid beta 38 level in brain at 10 mg/kg, po at 7 hrs by ELISA relative to control; format: functional; in short: as §1
Rattus norvegicus [4] = experiment: Antialzheimer activity in Sprague-Dawley rat assessed as amyloid beta 37 level in CSF at 10 mg/kg, po at 25 hrs by ELISA relative to control; format: functional; in short: as §1
Rattus norvegicus [5] = experiment: Antialzheimer activity in Sprague-Dawley rat assessed as amyloid beta 37 level in CSF at 10 mg/kg, po at 7 hrs by ELISA relative to control; format: functional; in short: as §1
Rattus norvegicus [6] = experiment: Antialzheimer activity in Sprague-Dawley rat assessed as amyloid beta 37 level in brain at 10 mg/kg, po at 4 hrs by ELISA relative to control; format: functional; in short: as §1
[7] = Oral bioavailability in CD1 Swiss mouse at 10 mg/kg; format: ADME, organism-based; conditions: in vivo
[8] = Drug uptake in CD1 mouse brain at 30 mg/kg, po at 8 hrs by LC-MS/MS analysis; format: ADME, organism-based; set-up: dose 30 mg/kg, route oral; conditions: read-out: Drug uptake
In short: (§2)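 Overnight-fasted male CD1 mice received one oral dose (10 or 30 mg/kg) in 20% Captisol. After sacrifice, the left brain hemisphere was stored at −18 °C. Compound level was quantified by a qualified LC-MS/MS method, alongside EDTA plasma spun at 1900g, 4 °C. n = 4 per time point.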

[9] = Plasma concentration in CD1 mouse at 10 mg/kg, po at 8 hrs by LC-MS/MS analysis; format: ADME, organism-based; set-up: dose 10 mg/kg, route oral
In short: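 Mice received a single 10 or 30 mg/kg oral dose. Plasma was sampled at several time points up to 48 h, with EDTA plasma obtained by centrifugation at 1900g, 10 min, 4 °C. Compound was quantified by LC-MS/MS, n = 4.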

[10] = Plasma concentration in CD1 mouse at 10 mg/kg, po at 4 hrs by LC-MS/MS analysis; format: ADME, organism-based; set-up: dose 10 mg/kg, route oral
Mus musculus [11] = experiment: Inhibition of gamma-secretase in CD1 mouse assessed as total amyloid beta level in brain at 30 mg/kg, po at 24 hrs by ELISA relative to control; format: functional; set-up: scale not given: the % may be the effect or the level left
In short: (§3)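 Fasted male CD1 SPF mice were dosed orally at 10 or 30 mg/kg in 20% Captisol. Right hemisphere was homogenized in 0.4% DEA/50 mM NaCl and the high-speed supernatant neutralized. Aβtotal ELISA used N-terminal JRF/rAβ/2 capture, biotinylated 4G8 and streptavidin-peroxidase, then a fluorogenic substrate (ex 320/em 420 nm). Standards spanned 10000–0.3 pg/mL. Values are % change vs T = 0 h, n = 4.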

Mus musculus [12] = experiment: Inhibition of gamma-secretase in CD1 mouse assessed as total amyloid beta level in brain at 10 mg/kg, po at 8 hrs by ELISA relative to control; format: functional; set-up: scale not given: the % may be the effect or the level left; in short: as §3
Mus musculus [13] = experiment: Antialzheimer activity in CD1 mouse assessed as amyloid beta 42 level in brain at 10 mg/kg, po at 4 hrs by ELISA relative to control; format: functional
In short: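 Male CD1 SPF mice, fasted overnight, got a single oral dose of 10 or 30 mg/kg. At each time point the right brain hemisphere was homogenized in 0.4% DEA/50 mM NaCl with protease inhibitors and spun at 221300g for 50 min. The supernatant was neutralized with Tris-HCl pH 6.8. Aβ38 or Aβ42 was read by sandwich ELISA with a fluorogenic peroxidase substrate (ex 320/em 420 nm). Results are mean % change versus T = 0 h, n = 4.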

[14] = Thermodynamic solubility in fed state simulated intestinal fluid; format: physicochemical; conditions: read-out: Therm_solubility
In short: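 Thermodynamic solubility was measured in pH 4.0 and pH 7.4 buffers, 0.01 N HCl, and fasted-state and fed-state simulated intestinal fluids (FaSSIF, FeSSIF). Results are in […].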

[15] = Inhibition of notch processing up to 10 uM
Liver microsomes = experiment: Drug metabolism in human liver microsome assessed as reactive metabolite formation by cyanide-trapping assay; format: ADME
Brain = experiment: Drug uptake in CD1 mouse brain at 10 mg/kg, po at 48 hrs by LC-MS/MS analysis; format: ADME, organism-based; set-up: dose 10 mg/kg, route oral; conditions: in vivo, BLD = below limit of detection; in short: as §2
[16] = Drug uptake in Sprague-Dawley rat brain at 10 mg/kg, po at 2 hrs by LC-MS/MS analysis; format: ADME, organism-based; set-up: dose 10 mg/kg, route oral; conditions: read-out: Drug uptake
In short: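 Overnight-fasted male Sprague–Dawley rats (180–220 g) were dosed 10 mg/kg by gastric intubation of a 5 mg/mL suspension in 0.5% methocellulose. Rats were anesthetized with isoflurane, CSF was taken from the cisterna magna, then they were decapitated. Brain compound levels were measured as in the mouse assay. n = 5.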

[17] = Plasma concentration in Sprague-Dawley rat at 10 mg/kg, po at 25 hrs by LC-MS/MS analysis; format: ADME, organism-based; set-up: dose 10 mg/kg, route oral
In short: (§4)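 Overnight-fasted male Sprague-Dawley rats (180–220 g) were given 10 mg/kg by gastric intubation of a 5 mg/mL suspension in 0.5% methocellulose. Blood was collected after decapitation at 2, 4, 7 and 25 h under isoflurane anaesthesia. Plasma compound was measured as in the mouse assay, n = 5.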

[18] = Plasma concentration in Sprague-Dawley rat at 10 mg/kg, po at 2 hrs by LC-MS/MS analysis; format: ADME, organism-based; set-up: dose 10 mg/kg, route oral; in short: as §4
Rattus norvegicus [19] = experiment: Antialzheimer activity in Sprague-Dawley rat assessed as amyloid beta 42 level in brain at 10 mg/kg, po at 25 hrs by ELISA relative to control; format: functional; in short: as §1
Rattus norvegicus [20] = experiment: Antialzheimer activity in Sprague-Dawley rat assessed as amyloid beta 42 level in CSF at 10 mg/kg, po at 4 hrs by ELISA relative to control; format: functional; in short: as §1
Rattus norvegicus [21] = experiment: Antialzheimer activity in Sprague-Dawley rat assessed as amyloid beta 42 level in brain at 10 mg/kg, po at 4 hrs by ELISA relative to control; format: functional; in short: as §1
Rattus norvegicus [22] = experiment: Antialzheimer activity in Sprague-Dawley rat assessed as amyloid beta 42 level in CSF at 10 mg/kg, po at 2 hrs by ELISA relative to control; format: functional; in short: as §1
Rattus norvegicus [23] = experiment: Antialzheimer activity in Sprague-Dawley rat assessed as amyloid beta 40 level in CSF at 10 mg/kg, po at 4 hrs by ELISA relative to control; format: functional; in short: as §1
Canis familiaris = experiment: Antialzheimer activity in beagle dog assessed as amyloid beta 42 level in cerebrospinal fluid at 20 mg/kg, po at 8 hrs by ELISA relative to control

With `COc1nc(Nc2cccc3c2nc(-c2ccc(F)cc2)n3C)ccc1-n1cnc(C)c1` as the compound, how does the Activity (Rattus norvegicus [1]) read?
Its Activity is 105%.

And the Activity (Rattus norvegicus [2])?
Its Activity is 153%.

And the Activity (Rattus norvegicus [3])?
The Activity was 127%.

And the Activity (Rattus norvegicus [4])?
The Activity was 124%.

What about the Activity (Rattus norvegicus [5]) of the same compound?
Its Activity is 929%.

And the Activity (Rattus norvegicus [6])?
Its Activity is 506%.

And the bioavailability [7]?
Its bioavailability is 100%.

And the concentration at 8 h [8]?
The concentration at 8 h was 12 µM.

And the concentration at 8 h [9]?
Its concentration at 8 h is 2.7 µM.

What about the concentration at 4 h [10] of the same compound?
Its concentration at 4 h is 5.3 µM.

What about the Activity (Mus musculus [11]) of the same compound?
The Activity was 104%.

And the Activity (Mus musculus [12])?
Its Activity is 86%.

And the Activity (Mus musculus [13])?
The Activity was 49%.

What about the solubility thermodynamic [14] of the same compound?
Its solubility thermodynamic is 20 µg/mL (≈ 46.7 µM).

What about the inhibition [15] of the same compound?
Its inhibition is “inactive”.

What about the Drug metabolism (Liver microsomes) of the same compound?
Its Drug metabolism is “Not Active”.

What about the Drug uptake (Brain) of the same compound?
The Drug uptake was “BLD”.

What about the concentration at 2 h [16] of the same compound?
Its concentration at 2 h is 2.5 µM.

What about the concentration at 25 h [17] of the same compound?
The concentration at 25 h was 0.02 µM.

What about the concentration at 2 h [18] of the same compound?
The concentration at 2 h was 4.6 µM.

What about the Activity (Rattus norvegicus [19]) of the same compound?
The Activity was 92%.

What about the Activity (Rattus norvegicus [20]) of the same compound?
The Activity was 66%.

And the Activity (Rattus norvegicus [21])?
The Activity was 64%.

What about the Activity (Rattus norvegicus [22]) of the same compound?
Its Activity is 65%.

What about the Activity (Rattus norvegicus [23]) of the same compound?
The Activity was 60%.

What about the Activity (Canis familiaris) of the same compound?
The Activity was 52%.
